Measurements from ChEMBL document CHEMBL2390922, “Synthesis and biological evaluation of sulforaphane derivatives as potential antitumor agents” (Eur J Med Chem, 2013).
Activity calls are given as the source filed them. The calls are words filed in the database; no cut-off is given here.

Assays:
[1] = test system: A549; assay: Cytotoxicity against human A549 cells after 72 hrs by MTT assay; format: functional, cell-based; conditions: A549, 72 h
In short: (§1)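 After 72 h with a range of compound concentrations, MTT was added for a further 4 h at 37 °C. Formazan was dissolved in DMSO and absorbance read at 570 and 630 nm. Assays ran in triplicate across three independent experiments, and IC₅₀ was calculated for 50% loss of viability.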

[2] = test system: Vero; assay: Cytotoxicity against African green monkey Vero cells after 72 hrs by MTT assay; format: cell-based; conditions: Chlorocebus sabaeus
[3] = test system: HCT-116; assay: Cytotoxicity against human HCT116 cells after 72 hrs by MTT assay; format: functional, cell-based; conditions: HCT-116, 72 h
In short: as §1, with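 “Cells were grown in RPMI-1640 or DMEM with 10% NBS or FBS and 100 U/mL penicillin, at 37 °C under 5% CO₂. After” for “After”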

[4] = test system: MCF7; assay: Cytotoxicity against human MCF7 cells after 72 hrs by MTT assay; format: functional, cell-based; conditions: MCF7, 72 h
In short: as §1, with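 “Cells were grown in RPMI-1640 or DMEM with 10% NBS or FBS and 100 U/mL penicillin, at 37 °C under 5% CO₂. After” for “After”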

[5] = test system: HepG2; assay: Cytotoxicity against human HepG2 cells after 72 hrs by MTT assay; format: functional, cell-based; conditions: HepG2, 72 h
In short: as §1, with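 “Cells were grown in RPMI-1640 or DMEM with 10% NBS or FBS and 100 U/mL penicillin, at 37 °C under 5% CO₂. After” for “After”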

[6] = Cytotoxicity against human SH-SY5Y cells after 72 hrs by MTT assay; format: functional, cell-based
In short: as §1, with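 “Cells were grown in RPMI-1640 or DMEM with 10% NBS or FBS and 100 U/mL penicillin, at 37 °C under 5% CO₂. After” for “After”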

[7] = test system: HepG2; assay: Cell cycle arrest in human HepG2 cells assessed as decrease in accumulation at G0/G1 phase after 48 hrs by DAPI staining-based flow cytometric analysis; format: functional
In short: (§2)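 HepG2 cells were exposed for 48 h to 5, 10 or 20 of each agent, alongside a vehicle control. About […] cells were harvested and washed twice in PBS. DNA content was read by flow cytometry on 10,000 events, giving the percentage of cells in each phase relative to control.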

[8] = test system: HepG2; assay: Induction of apoptosis in human HepG2 cells assessed as late apoptotic cells at 20 uM after 48 hrs by Annexin-V-FITC/propidium iodide staining-based flow cytometric analysis (reference value: 0.29%); format: functional
[9] = test system: HepG2; assay: Cell cycle arrest in human HepG2 cells assessed as accumulation at S phase at 20 uM after 48 hrs by DAPI staining-based flow cytometric analysis relative to control; format: functional
In short: (§3)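 HepG2 cells cultured at 37 °C, 5% CO2, exposed 48 h to 5, 10 or 20 µM. Cells harvested, washed twice in PBS, and DNA content of 10,000 events read by flow cytometry. Phase proportions compared with vehicle control; significance at p<0.05 and p<0.01.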

[10] = test system: HepG2; assay: Induction of apoptosis in human HepG2 cells assessed as early apoptotic cells at 20 uM after 48 hrs by Annexin-V-FITC/propidium iodide staining-based flow cytometric analysis (reference value: 0.14%); format: functional
[11] = biological target: T1, Nuclear factor erythroid 2-related factor 2 (Homo sapiens) (UniProt Q16236); assay: Activation of NRF2 in human HepG2 cells after 6 hrs by spectrophotometric analysis; format: cell-based
T1 sequence (whole entry): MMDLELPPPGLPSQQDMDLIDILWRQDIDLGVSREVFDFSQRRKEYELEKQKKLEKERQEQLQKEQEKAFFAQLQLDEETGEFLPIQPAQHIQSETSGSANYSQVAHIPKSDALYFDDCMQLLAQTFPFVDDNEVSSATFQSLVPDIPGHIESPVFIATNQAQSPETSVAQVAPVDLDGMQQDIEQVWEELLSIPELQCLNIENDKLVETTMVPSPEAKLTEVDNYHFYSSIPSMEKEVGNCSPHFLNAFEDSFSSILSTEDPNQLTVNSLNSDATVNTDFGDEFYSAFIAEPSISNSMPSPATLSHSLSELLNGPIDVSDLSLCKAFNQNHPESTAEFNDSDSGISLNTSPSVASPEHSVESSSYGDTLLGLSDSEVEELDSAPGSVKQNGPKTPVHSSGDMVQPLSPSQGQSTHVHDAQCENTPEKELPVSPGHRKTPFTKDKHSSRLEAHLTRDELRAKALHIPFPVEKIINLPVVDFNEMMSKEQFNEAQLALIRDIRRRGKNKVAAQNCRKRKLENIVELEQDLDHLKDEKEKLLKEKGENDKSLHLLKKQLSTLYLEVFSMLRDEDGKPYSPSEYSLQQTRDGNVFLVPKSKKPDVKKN
In short: (§4)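 HepG2 cells treated 2, 4 and 8 h at 20 µM, or 6 h at 5, 10 and 20 µM. Nuclear extracts were prepared by hypotonic lysis and detergent, then 14,000 g spin at 4 °C. Nrf2 DNA-binding was measured by TransAM ELISA: nuclear extract incubated 1 h at room temperature in wells, anti-Nrf2 (1:1000) 1 h, HRP secondary (1:1000), developing solution 2-15 min, stop solution.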

[12] = test system: HepG2; assay: Induction of apoptosis in human HepG2 cells assessed as late apoptotic cells at 10 uM after 48 hrs by Annexin-V-FITC/propidium iodide staining-based flow cytometric analysis (reference value: 0.29%); format: functional
[13] = test system: HepG2; assay: Induction of apoptosis in human HepG2 cells assessed as early apoptotic cells at 5 uM after 48 hrs by Annexin-V-FITC/propidium iodide staining-based flow cytometric analysis (reference value: 0.14%); format: functional
[14] = test system: HepG2; assay: Induction of apoptosis in human HepG2 cells assessed as early apoptotic cells at 10 uM after 48 hrs by Annexin-V-FITC/propidium iodide staining-based flow cytometric analysis (reference value: 0.14%); format: functional
[15] = test system: HepG2; assay: Cell cycle arrest in human HepG2 cells assessed as accumulation at G2/M phase at 5 to 20 uM after 48 hrs by DAPI staining-based flow cytometric analysis; format: functional; in short: as §3
[16] = test system: HepG2; assay: Induction of apoptosis in human HepG2 cells assessed as late apoptotic cells at 5 uM after 48 hrs by Annexin-V-FITC/propidium iodide staining-based flow cytometric analysis (reference value: 0.29%); format: functional
[17] = biological target: T1, Nuclear factor erythroid 2-related factor 2 (Homo sapiens); assay: Activation of NRF2 in human HepG2 cells at 20 uM by spectrophotometric analysis; format: cell-based; conditions: TDE = time-dependent effect; in short: as §4
[18] = test system: HepG2; assay: Cell cycle arrest in human HepG2 cells assessed as accumulation at S phase after 48 hrs by DAPI staining-based flow cytometric analysis; format: functional; in short: as §2

Row | SMILES | IC50 [1] | IC50 [2] | IC50 [3] | IC50 [4] | IC50 [5] | IC50 [6] | Activity [7] | Activity [8] | Activity [9] | Activity [10] | Activity [11] | Activity [12] | Activity [13] | Activity [14] | Activity [15] | Activity [16] | Activity [17] | Activity [18]
1 | O=[N+]([O-])c1ccc(C[S+]([O-])CCCCN=C=S)cc1 (stereo unspecified) | 14.3 µM | 3.36 µM | 2.83 µM | 7.77 µM | 3.18 µM | 7.23 µM |  |  |  |  |  |  |  |  |  |  |  | 
2 | S=C=NCCCCSCc1ccccc1 | 51.3 µM | 24.9 µM | 41.5 µM | 38.3 µM | 12.6 µM | 20.7 µM |  |  |  |  |  |  |  |  |  |  |  | 
3 | [O-][S+](CCCCN=C=S)Cc1ccccc1 (stereo unspecified) | 7.41 µM | 4.85 µM | 3.66 µM | 3.3 µM | 2.85 µM | 5.21 µM | Dose-dependent effect | 25.33% | 9.11% | 0.24% | Dose-dependent effect | 10.91% | 0.39% | 0.72% | Active | 1.78% | tde | Dose-dependent effect
4 | CC(C)[S+]([O-])CCCN=C=S (stereo unspecified) | 16.7 µM | 8.25 µM | 15.9 µM | 7.93 µM | 7.14 µM | 18.1 µM |  |  |  |  |  |  |  |  |  |  |  | 
5 | [O-][S+](CCCN=C=S)Cc1ccccc1 (stereo unspecified) | 11.8 µM | 10.1 µM | 15.6 µM | 7.92 µM | 9.84 µM | 8.89 µM |  |  |  |  |  |  |  |  |  |  |  | 
6 | [O-][S+](CCCCCCN=C=S)Cc1ccccc1 (stereo unspecified) | 14.7 µM | 4.33 µM | 11.6 µM | 5.49 µM | 6.17 µM | 7.63 µM |  |  |  |  |  |  |  |  |  |  |  | 
7 | [O-][S+](CCCCN=C=S)Cc1ccco1 (stereo unspecified) | 5.64 µM | 5.25 µM | 3.47 µM | 5.68 µM | 3.86 µM | 7.79 µM |  |  |  |  |  |  |  |  |  |  |  | 
8 | CCCC[S+]([O-])CCCCN=C=S (stereo unspecified) | 9.56 µM | 5.15 µM | 2.81 µM | 5.84 µM | 5.93 µM | 6.47 µM |  |  |  |  |  |  |  |  |  |  |  | 
9 | CCC[S+]([O-])CCCCN=C=S (stereo unspecified) | 10.7 µM | 5.64 µM | 3.95 µM | 5.96 µM | 3.91 µM | 7.66 µM |  |  |  |  |  |  |  |  |  |  |  | 
10 | CC(C)C[S+]([O-])CCCCN=C=S (stereo unspecified) | 9.09 µM | 4.98 µM | 2.06 µM | 3.66 µM | 2.16 µM | 5.7 µM |  |  |  |  |  |  |  |  |  |  |  | 
11 | COc1ccc(C[S+]([O-])CCCCN=C=S)cc1 (stereo unspecified) | 32.5 µM | 3.71 µM | 5.46 µM | 8.89 µM | 4.62 µM | 2.79 µM |  |  |  |  |  |  |  |  |  |  |  | 
12 | O=S(=O)(CCCCN=C=S)Cc1ccccc1 | 8.89 µM | 7.17 µM | 6.28 µM | 7.55 µM | 8.49 µM | 4.78 µM |  |  |  |  |  |  |  |  |  |  |  | 
13 | CC(C)[S+]([O-])CCCCCN=C=S (stereo unspecified) | 7.75 µM | 10.3 µM | 3.42 µM | 6.78 µM | 3.69 µM | 8.62 µM |  |  |  |  |  |  |  |  |  |  |  | 
14 | [O-][S+](CCCCN=C=S)CCc1ccccc1 (stereo unspecified) | 10.2 µM | 6.82 µM | 8.02 µM | 9.33 µM | 6.97 µM | 5.6 µM |  |  |  |  |  |  |  |  |  |  |  | 
15 | [O-][S+](CCCCN=C=S)Cc1cccs1 (stereo unspecified) | 8.41 µM | 6.22 µM | 3.21 µM | 4.14 µM | 3.82 µM | 5.31 µM |  |  |  |  |  |  |  |  |  |  |  | 
16 | CC(C)[S+]([O-])CCCCCCN=C=S (stereo unspecified) | 12 µM | 7.31 µM | 9.46 µM | 9.76 µM | 7.82 µM | 7.82 µM |  |  |  |  |  |  |  |  |  |  |  | 
17 | [O-][S+](CCCCN=C=S)c1ccccc1 (stereo unspecified) | 23.8 µM | 4.33 µM | 4.53 µM | 7.05 µM | 6.34 µM | 8.75 µM |  |  |  |  |  |  |  |  |  |  |  | 
18 | [O-][S+](CCCCN=C=S)Cc1ccccn1 (stereo unspecified) | 8.33 µM | 7.65 µM | 3.72 µM | 6.89 µM | 5.35 µM | 7.83 µM |  |  |  |  |  |  |  |  |  |  |  | 
19 | C[S+]([O-])CCCCN=C=S (stereo unspecified) [SULFORAPHANE] | 22 µM | 13.7 µM | 11.6 µM | 17.7 µM | 14.1 µM | 13.3 µM | Dose-dependent effect | 4.19% | 5.9% | 0.9% | Dose-dependent effect | 1.22% | 0.15% | 0.44% | Active | 0.73% | tde | Dose-dependent effect
20 | O=c1[nH]cc(F)c(=O)[nH]1 [FLUOROURACIL] |  | 9.71 µM | 3.24 µM | 10.1 µM |  | 0.97 µM |  |  |  |  |  |  |  |  |  |  |  | 
21 | [O-][S+](CCCCN=C=S)C1CCCC1 (stereo unspecified) | 10.1 µM | 4.6 µM | 3.14 µM | 4.45 µM | 3.64 µM | 7.14 µM |  |  |  |  |  |  |  |  |  |  |  | 
22 | CC[S+]([O-])CCCCN=C=S (stereo unspecified) | 10.2 µM | 7.9 µM | 3.85 µM | 8.26 µM | 5.35 µM | 9.81 µM |  |  |  |  |  |  |  |  |  |  |  | 
23 | CC(C)[S+]([O-])CCCCN=C=S (stereo unspecified) | 10.4 µM | 10.4 µM | 3.74 µM | 8.82 µM | 2.05 µM | 9.42 µM |  |  |  |  |  |  |  |  |  |  |  | 
24 | [O-][S+](CCCCCN=C=S)Cc1ccccc1 (stereo unspecified) | 6.21 µM | 5.85 µM | 5.19 µM | 3.83 µM | 3.91 µM | 7.01 µM |  |  |  |  |  |  |  |  |  |  |  | 
